Reference: ChEMBL document CHEMBL1144660, “Docking and hydropathic scoring of polysubstituted pyrrole compounds with antitubulin activity” (Bioorg Med Chem, 2008)

Key:
[1] = Inhibition of tubulin polymerization in rat A10 cells after 18 hrs by indirect immunofluorescence technique; assay type: cell-based
Method in brief: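 A-10 cells were exposed to a range of concentrations for 18 hr, fixed, and stained with a β-tubulin antibody for microtubules and with DAPI for DNA. Percent microtubule loss was scored visually at each concentration, averaged over 3 independent experiments, and plotted against concentration to calculate EC50.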

[2] = test system: MDA-MB-435; test: Antiproliferative activity against human MDA-MB-435 cells after 48 hrs by SRB assay; assay type: functional, cell-based; conditions: MDA-MB-435, 48 h

| SMILES | EC50 [1] | IC50 ([2]; read-out: IC50) | IC50 ([2]; read-out: Log IC50 (converted)) |
| --- | --- | --- | --- |
| CCOC(=O)c1[nH]c(Br)c(-c2cc(OC)c(OC)cc2Br)c1Br | 7.1 µM | 1.1 µM | 1.12 µM |
| CCOC(=O)c1[nH]c(Br)c(-c2ccc(Cl)cc2)c1Br | > 50 µM | 0.919 µM | 0.912 µM |
| CCOC(=O)c1[nH]c(Br)c(-c2ccc(OC)cc2)c1Br | 5.1 µM | 0.361 µM | 0.363 µM |
| CCOC(=O)c1cc(-c2ccc(OC)cc2)c(C(=O)c2ccc(OC)cc2)[nH]1 | > 50 µM | 2.6 µM | 2.63 µM |
| COC(=O)c1c(-c2ccc(OC)c(OC)c2)c(-c2ccc(OC)c(OC)c2)cn1CCc1ccc(OC)c(OC)c1 | > 50 µM | 10 µM | 10 µM |
| CCOC(=O)c1[nH]c(Br)c(-c2cc(OC)c(OC)c(OC)c2)c1Br | > 50 µM | 13 µM | 12.9 µM |
| CCOC(=O)c1[nH]cc(-c2ccc(OC)cc2)c1-c1ccc(OC)cc1 | > 50 µM | > 10 µM | 100 µM |
| CCOC(=O)c1[nH]c(C(=O)c2ccc(OC)cc2)c(-c2ccc(OC)cc2)c1Br | > 50 µM | 1.9 µM | 1.91 µM |
| CCOC(=O)c1[nH]c(Br)c(-c2ccc(Br)cc2)c1Br | > 50 µM | 0.312 µM | 0.309 µM |
| CCOC(=O)c1[nH]c(C(=O)c2ccc(OC)cc2)c(-c2ccc(OC)cc2)c1-c1ccc(OC)cc1 | > 50 µM | 4.2 µM | 4.27 µM |
| CCOC(=O)c1[nH]c(Br)c(-c2ccccc2)c1Br | > 50 µM | 10 µM | 10 µM |
| COc1ccc(C(=O)c2[nH]c(C(=O)c3ccc(OC)cc3)c(-c3ccc(OC)cc3)c2-c2ccc(OC)cc2)cc1 | > 50 µM | > 20 µM | 200 µM |
| CCOC(=O)c1[nH]c(Br)c(-c2cccc(OC)c2)c1Br | 2.4 µM | 0.278 µM | 0.282 µM |
| CCOC(=O)c1[nH]c(Br)c(-c2ccc(C)cc2)c1Br | > 50 µM | 2.2 µM | 2 µM |
| CCOC(=O)c1[nH]c(Br)c(-c2ccc(OC)c(OC)c2)c1Br |  |  | 0.0182 µM |
| CCOC(=O)c1cc(-c2ccc(OC)cc2)c(Cl)[nH]1 | > 50 µM | 5 µM | 5.01 µM |
| CCOC(=O)c1c[nH]c(C(=O)c2ccc(OC)cc2)c1-c1ccc(OC)cc1 | > 50 µM | 10 µM | 10 µM |
| CCOC(=O)c1[nH]c(Br)c(-c2ccc3ccccc3c2)c1Br | 7.5 µM | 1.4 µM | 1.41 µM |
| COc1cc2c(c(OC)c1OC)-c1ccc(OC)c(=O)cc1C(NC(=O)CS)CC2 (centres undefined) |  | 2 µM | 2 µM |
